One experiment deals with K562 cells. Description: MTT cytotoxicity assay in K562 cells. The format is cell-based. The note with it: read-out: K562- IC50. The essentials:
(§1)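 Cells were grown in suspension in RPMI 1640 with 10% FBS and penicillin/streptomycin/amphotericin B at 37 °C under 5% CO2. They were seeded at ~5×10^3 cells/well, kept overnight, then exposed to test compounds diluted in DMSO for 48 h. Cells were pelleted (300 g, 4 °C, 5 min) and washed twice in phosphate buffer. MTT (5 mg/ml stock) was added for 4 h at 37 °C, formazan dissolved in DMSO, and A570 read. Triplicate; IC50 given as mean±SD.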
(In general: Tetrazolium assays rely on reduction of a dye to a coloured formazan, in cell work by metabolically active cells.)

In another experiment the test system is CEM cells. As to the kind of experiment: MTT cytotoxicity assay in CEM cells. The note with it: read-out: CEM- IC50, 48 h, Mean±SD, n=3. The format is cell-based. In a few lines:
as §1

The next experiment addresses T1, HDAC8 (Homo sapiens, UniProt Q9BY41).
T1 sequence (Q9BY41 1-377): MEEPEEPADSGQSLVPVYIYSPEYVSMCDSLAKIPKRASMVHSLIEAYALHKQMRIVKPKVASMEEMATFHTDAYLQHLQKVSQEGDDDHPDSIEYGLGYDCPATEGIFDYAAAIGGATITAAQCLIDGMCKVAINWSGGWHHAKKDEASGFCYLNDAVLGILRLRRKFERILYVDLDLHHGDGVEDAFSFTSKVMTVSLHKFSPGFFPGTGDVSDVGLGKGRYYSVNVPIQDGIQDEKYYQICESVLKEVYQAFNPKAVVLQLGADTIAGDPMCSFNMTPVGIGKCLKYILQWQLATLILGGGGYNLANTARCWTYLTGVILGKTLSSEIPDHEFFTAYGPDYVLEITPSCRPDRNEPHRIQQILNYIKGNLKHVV
Description: HDAC enzyme activity assay, HDAC8. It is filed as biochemical. The note with it: for HDAC-8 relative enzyme activity: primary screening at 50 μM. The essentials:
(§2)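 Enzymes were recombinant: HDAC8, and the codon-optimised human HDAC4 catalytic domain (pET14b). Serial inhibitor dilutions in 25 mM Tris-HCl, 75 mM KCl, 0.001% Pluronic F-127, pH 8.0 were pre-incubated with enzyme for 1 h at 30 °C. Reaction ran 60 min at 30 °C with 20 μM Boc-Lys(trifluoroacetyl)-AMC and was stopped with 1.7 μM SATFMK. Trypsin (0.4 mg/ml) released AMC; fluorescence read at Ex 350/Em 450 nm. Triplicate; IC50 from dose-response curves.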

For the next experiment, the target named is HDAC4 (Homo sapiens, UniProt P56524). As to the kind of experiment: HDAC enzyme activity assay, HDAC4. The format is biochemical. In a few lines: as §2
The target of a further experiment is T2, GLUT1 (Homo sapiens, UniProt P11166).
T2 sequence (P11166 1-492): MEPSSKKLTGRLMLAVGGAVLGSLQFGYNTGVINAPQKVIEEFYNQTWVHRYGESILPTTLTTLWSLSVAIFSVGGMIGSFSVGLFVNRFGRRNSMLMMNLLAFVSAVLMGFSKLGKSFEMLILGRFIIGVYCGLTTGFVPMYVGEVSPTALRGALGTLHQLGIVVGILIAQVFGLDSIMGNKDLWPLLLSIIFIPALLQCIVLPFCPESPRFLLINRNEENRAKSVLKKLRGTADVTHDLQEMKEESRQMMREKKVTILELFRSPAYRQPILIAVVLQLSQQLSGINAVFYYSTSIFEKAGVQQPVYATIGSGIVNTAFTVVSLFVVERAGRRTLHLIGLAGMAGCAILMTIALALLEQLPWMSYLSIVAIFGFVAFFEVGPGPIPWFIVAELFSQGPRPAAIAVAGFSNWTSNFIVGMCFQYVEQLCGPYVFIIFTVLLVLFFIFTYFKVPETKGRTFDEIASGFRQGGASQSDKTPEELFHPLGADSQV
It is filed as cell-based. The note with it: for IC50: GLUT1 IC50, hxt0 yeast cells expressing GLUT1, 5 mM C14-glucose, 10 minutes; for decrease of relative transport activity of GLUT1: primary screen, 100 μM compound. In a few lines:
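VW4000fgy1 hxt0 yeast carrying human GLUT1 were grown at 30 °C: first in SC-uracil/2% maltose for 2–3 days, then 1–2 days in SC-uracil/2% glucose from OD600 ~0.5. Cells were resuspended in PBS pH 7.4 at OD600 ~10 and given 5 mM C14-glucose for 10 min. Uptake was quenched with ice-cold buffer pH 5.5, filtered, and counted. Controls: 1% DMSO and 200 μM phloretin.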

Another experiment has as its target T3, GLUT4 (Homo sapiens, UniProt P14672).
T3 sequence (P14672 1-509): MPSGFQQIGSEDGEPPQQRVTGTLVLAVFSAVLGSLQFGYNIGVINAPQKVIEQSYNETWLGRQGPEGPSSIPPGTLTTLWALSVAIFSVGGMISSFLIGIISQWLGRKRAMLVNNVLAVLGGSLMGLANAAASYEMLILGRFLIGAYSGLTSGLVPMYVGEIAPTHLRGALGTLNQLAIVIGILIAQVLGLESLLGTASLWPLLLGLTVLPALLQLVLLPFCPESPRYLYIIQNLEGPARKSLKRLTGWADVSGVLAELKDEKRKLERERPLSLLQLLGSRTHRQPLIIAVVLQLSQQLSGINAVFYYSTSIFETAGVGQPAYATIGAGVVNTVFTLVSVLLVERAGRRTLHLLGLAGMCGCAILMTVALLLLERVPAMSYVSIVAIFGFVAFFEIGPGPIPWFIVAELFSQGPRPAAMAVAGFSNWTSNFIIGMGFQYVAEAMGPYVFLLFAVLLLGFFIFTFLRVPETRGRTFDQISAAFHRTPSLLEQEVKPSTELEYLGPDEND
The format is cell-based. The essentials:
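VW4000fgy1erg4 hxt0 yeast expressing human GLUT4 were cultured at 30 °C, first in SC-uracil/1% maltose and then in SC-uracil/0.2% glucose from OD600 ~0.5. Cells in PBS pH 7.4 (OD600 ~10) were fed 5 mM C14-glucose for 10 min. The reaction was quenched in ice-cold buffer pH 5.5, then filtered and scintillation-counted. Vehicle control was 1% DMSO; 200 μM phloretin served as positive control.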

The test system of the next experiment is GLUT5. It is filed as cell-based, human. The note with it: up to 100 μM. The essentials: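 Uses hexose-transporter-null VW4000 yeast expressing human GLUT5, cultured at 30 °C and 180 rpm. Cells were grown one day in YEP/2% maltose with G418, then 1–2 days in YEP/2% fructose starting from OD600 ~0.5. Washed cells in PBS pH 7.4 (OD600 ~10) took up 10 mM C14-fructose for 10 min. Uptake was stopped with ice-cold KPi/LiCl quench buffer pH 5.5, then filtered and scintillation-counted. Controls were 1% DMSO and 100 μM MSNBA. Screening was at 100 μM; three independent measurements.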

Each structure is given as a SMILES string. “And” between values parts separate entries of the source, which are not always exact repeats. Equal entries are not always repeated. “Also recorded” adds a separate entry of the source. Where two headings read alike, the source gives them in different places.

As usually defined, the IC50 is the concentration that gives 50% inhibition.

Sequence of HDAC4 (P56524 655-1084 limits assumed): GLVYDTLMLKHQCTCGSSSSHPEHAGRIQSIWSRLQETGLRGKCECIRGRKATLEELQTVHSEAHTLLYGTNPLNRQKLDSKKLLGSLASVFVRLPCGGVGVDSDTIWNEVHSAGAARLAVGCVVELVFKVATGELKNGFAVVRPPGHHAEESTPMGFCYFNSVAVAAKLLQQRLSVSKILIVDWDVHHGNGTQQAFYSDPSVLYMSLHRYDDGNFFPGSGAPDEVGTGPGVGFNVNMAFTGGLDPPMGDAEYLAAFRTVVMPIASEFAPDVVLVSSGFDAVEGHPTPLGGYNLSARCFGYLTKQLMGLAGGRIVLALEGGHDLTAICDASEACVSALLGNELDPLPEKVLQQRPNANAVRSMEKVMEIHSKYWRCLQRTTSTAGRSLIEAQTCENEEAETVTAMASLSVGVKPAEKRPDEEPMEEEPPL

`O=C(CN1C(=O)SC(=Cc2ccc(Br)cc2)C1=O)Nc1ccc(F)cc1F` [Compound G2, 2-[5-(4-Bromobenzylidene)-2,4-dioxo-thiazolidin-3-yl]-N-(2,4-diflurophenyl)acetamide]: the half-maximal inhibitory concentration (IC50) in the experiment on K562 cells (MTT, 48 h, Mean±SD, n=3) is above 50 µM; with CEM cells it was 47.7 ± 2.12 µM.
With `Cc1ccc(C=C2SC(=O)N(CC(=O)Nc3ccc(F)cc3F)C2=O)cc1C` [Compound G4, N-[2,4-Difluorophenyl)-2-[5-(3,4-dimethylbenzylidene)-2,4-dioxothiazolidin-3-yl]acetamide], the IC50 with K562 cells (Homo sapiens, K562, 48 h) was above 50 µM.
For the molecule `O=C(CN1C(=O)SC(=Cc2ccc(Cl)cc2)C1=O)Nc1ccc(F)cc1F` [Compound G6, 2-[5-(4-Chlorobenzylidene)-2,4-dioxothiazolidin-3-yl]-N-(2,4-diflurophenyl)acetamide], the “HDAC-8 relative enzyme activity” value at HDAC8 is recorded as below 50%. Moreover, the IC50 was 49 ± 5 µM on HDAC8 (read-out: HDAC8 IC50, Means ±SD, n=3); 48.2 ± 1.23 µM with K562 cells (MTT, 48 h, Mean±SD, n=3); 39.3 ± 2.68 µM in the experiment with CEM cells; above 50 µM at HDAC4 (read-out: HDAC4 IC50, Means ±SD, n=3).
For `O=C(CN1C(=O)SC(=Cc2ccc(F)cc2F)C1=O)Nc1ccc(Cl)cc1C(F)(F)F` [Compound G7, N-(4-Chloro-2-trifluoromethylphenyl)-2-[5-(2,4-difluorobenzylidene)-2,4-dioxothiazolidin-3-yl] acetamide], the IC50 came out at 36.8 ± 1.77 µM in the experiment on K562 cells (MTT, 48 h, Mean±SD, n=3) and 40.4 ± 2.94 µM in the experiment on CEM cells.
The corresponding values for `O=C(CN1C(=O)SC(=Cc2ccc(F)cc2F)C1=O)Nc1ccc(F)cc1F` [Compound G8, 2-[5-(2,4-Difluorobenzylidene)-2,4-dioxothiazolidin-3-yl]-N-(2,4-diflurophenyl)acetamide] are 34.5 ± 3.01 µM and 4.77 ± 1.51 µM.
For the molecule `O=C(CN1C(=O)SC(=Cc2ccc(F)cc2)C1=O)Nc1ccc(Cl)cc1C(F)(F)F` [Compound G9, N-(4-Chloro-2-trifluoromethylphenyl)-2-[5-(4-fluorobenzylidene)-2,4-dioxothiazolidin-3-yl]acetamide], the IC50 at HDAC8 was 45 ± 5 µM; in the experiment on K562 cells (Homo sapiens, K562, 48 h), 43.6 ± 2.23 µM; against HDAC4, above 50 µM. For the same molecule, the “HDAC-8 relative enzyme activity” value at HDAC8 is reported as below 50%.
Consider `O=C(CN1C(=O)SC(=Cc2ccc(F)cc2)C1=O)Nc1ccc(F)cc1F` [Compound G10, N-(2,4-Difluoropheyl)-2-[5-(4-fluoro-benzylidene)-2,4-dioxothiazolidin-3-yl]acetamide], for which the IC50 was 45.4 ± 1.13 µM in the experiment on K562 cells (MTT, 48 h, Mean±SD, n=3) and 27.4 ± 3.06 µM in the experiment with CEM cells.
As for `Cc1ccc(C=C2SC(=O)N(CC(=O)Nc3ccc(F)cc3F)C2=O)cc1` [Compound G12, N-(2,4-Difluoropheyl)-2-[5-(4-methylbenzylidene)-2,4-dioxothiazolidin-3-yl]acetamide], the concentration for half-maximal inhibition (IC50) in the experiment on K562 cells (MTT, 48 h, Mean±SD, n=3) was above 50 µM; in the experiment on CEM cells it was 9.93 ± 2.03 µM.
As for `O=C(CN1C(=O)SC(=Cc2ccccc2)C1=O)Nc1ccc(F)cc1F` [Compound G14, 2-[5-Benzylidene-2,4-dioxothiazolidin-3-yl]-N-(2,4-difluorophenyl)acetamide], the concentration for half-maximal inhibition (IC50) in the experiment on K562 cells (Homo sapiens, K562, 48 h) was above 50 µM.
Turning to `O=C(CN1C(=O)SC(=Cc2ccc(F)cc2F)C1=O)Nc1cccc(C(F)(F)F)c1` [Compound G15, 2-(5-(2,4-difluorobenzylidene)-2,4-dioxothiazolidin-3-yl)-N-(3-(trifluoromethyl)phenyl) acetamide], the concentration for half-maximal inhibition (IC50) is above 50 µM in the experiment on K562 cells (MTT, 48 h, Mean±SD, n=3) and 17.3 ± 1.16 µM in the experiment with CEM cells.
`O=C(CN1C(=O)SC(=Cc2ccc(F)cc2)C1=O)Nc1cccc(C(F)(F)F)c1` [Compound G16, 2-(5-(4-fluorobenzylidene)-2,4-dioxothiazolidin-3-yl)-N-(3-(trifluoromethyl)phenyl)acetamide]: the concentration for half-maximal inhibition (IC50) against GLUT1 is 26.6 µM and 26.8 µM; in the experiment on K562 cells (Homo sapiens, K562, 48 h) it was 23.5 ± 1.94 µM; against GLUT4 it was 21.6 ± 4.5 µM. Also, the “decrease of relative transport activity of GLUT1” value at GLUT1 is listed as above 50%. Further, the “decrease of relative transport activity of GLUT4” value at GLUT4 (primary screen, 100 μM compound) was above 50%. In addition, in the experiment with GLUT5, the “GLUT5 inhibition, result in words” value is “did not affect GLUT5; also recorded: neither G16 nor G17 altered the transport activity of GLUT5”.
For `O=C(CN1C(=O)SC(=Cc2ccccc2)C1=O)Nc1nc2c(Cl)cccc2s1` [Compound G17, 2-(5-benzylidene-2,4-dioxothiazolidin-3-yl)-N-(4-chlorobenzo[d]thiazol-2-yl)acetamide], the IC50 against GLUT1 came to 12.6 ± 1.2 µM; in the experiment on K562 cells (Homo sapiens, K562, 48 h), 79 ± 3.66 µM. Moreover, the “decrease of relative transport activity of GLUT1” value on GLUT1 was above 50%. For the same molecule, the “GLUT1 inhibition, result in words” value on GLUT1 (up to 100 μM) is “selective inhibitor of GLUT1”. For the same molecule, the “GLUT5 inhibition, result in words” value in the experiment on GLUT5 is given as “neither G16 nor G17 altered the transport activity of GLUT5”.
On to `CC(=O)O[C@H]1C(=O)[C@@]2(C)[C@H]([C@H](OC(=O)c3ccccc3)[C@]3(O)C[C@H](OC(=O)[C@H](O)[C@@H](NC(=O)c4ccccc4)c4ccccc4)C(C)=C1C3(C)C)[C@]1(OC(C)=O)CO[C@@H]1C[C@@H]2O` [Paclitaxel, reference compound], for which, in the experiment with K562 cells (Homo sapiens, K562, 48 h), the concentration for half-maximal inhibition (IC50) was found to be 0.29 ± 0.15 µM.
Turning to `CCc1ccc(CCOc2ccc(CC3SC(=O)NC3=O)cc2)nc1` (stereo not drawn) [Pioglitazone, reference compound], the half-maximal inhibitory concentration (IC50) with K562 cells (Homo sapiens, K562, 48 h) came to 32 ± 3.66 µM.

Values taken from PMC9398548 (European journal of pharmaceutical sciences : official …, 2020).
